Published values pooled from the literature.
Protocols differ between the studies behind these lines.

| Compound | test system | conditions | concentration |
| --- | --- | --- | --- |
| CC(C)Oc1cccc(-c2cnc(N3CCC(C(N)=O)CC3)s2)c1 | male Swiss mouse, plasma | oral, 30 mg/kg, 24 h, single dose | 20.6 ng/mL |
| O=S(=O)(c1cccc(C(F)(F)F)n1)N1CCc2ccc(OCc3c(F)cccc3Cl)cc21 | mouse, plasma | intraperitoneal, 10 mg/kg, 2 h | 290 nM |
| O=S(=O)(c1ccc(-c2ccc3nccc(Nc4ccncn4)c3c2)cc1)N1CCOCC1 | female BALB/c mouse, plasma | intraperitoneal, 10 mg/kg, 8 h | 2.16 ng/mL |
| O=C(O)C1CCN(c2ncc(-c3ccc4c(c3)OCCCO4)s2)CC1 | male Swiss mouse, plasma | oral, 30 mg/kg, 8 h, single dose | 4540 ng/mL |
| CC(C)(Nc1nc(-c2ccccn2)nc2ccccc12)c1ccccn1 | female BALB/c mouse, plasma | intravenous, 1 mg/kg, 1 h | 487 ng/mL |
| COc1cc(F)c([C@@H]2CNC(=O)[C@H]2NC(=O)Nc2ccccc2)c(F)c1 | C57BL/6 mouse, plasma | oral, 3 mg/kg, 2 h | 84 nM |
| [2H]c1c([2H])c([2H])c(-c2ccc([C@H](Cn3ccnc3)NC(=O)c3ccc(-c4nnc(-c5ccccc5)o4)cc3)c(Cl)c2)c([2H])c1[2H] | BALB/c mouse, liver | oral, 25 mg/kg, 4 h, single dose | 17000 nM |
| Cc1ccc(-c2cccc3cnc(Nc4ccc(C(=O)N5CCOCC5)cc4)nc23)cn1 | mouse, plasma | intraperitoneal, 10 mg/kg, 2 h | 0 nM |
| O=c1nc(N2CCN(CC3CCCCC3)CC2)sc2c([N+](=O)[O-])cc(C(F)(F)F)cc12 | CD-1 mouse, lung | oral, 100 mg/kg, 4 h | 620 ng/mL |
| c1ccc(-c2nc(N3CCC(c4ccccn4)C3)c3ccccc3n2)nc1 (stereo not shown) | female BALB/c mouse, plasma | oral, 50 mg/kg, 2 h | 2730 ng/mL |
| CC(C)(C)c1cc(NC(=O)Nc2ccc(Oc3ccnc4[nH]c(=O)cnc34)cc2F)n(-c2ccccc2)n1 | BALB/c mouse, plasma | oral, 10 mg/kg/day, 24 h | ~1000 nM |
| Cc1c2ccnc(C(=O)N[C@H](C)CN(C)C)c2cc2c3cc(O)ccc3n(C)c12 | male C57BL/6 mouse, plasma | intraperitoneal, 10 mg/kg, 2 h, single dose | 80 nM |
| O=C(N/N=C/c1ccc2ccccc2c1)c1ccc(O)cc1 | male C57BL/6 mouse, plasma | intraperitoneal, 30 mg/kg, 2 h | ~200 nM |
| O=S(=O)(c1cccc(C(F)(F)F)c1)N1c2cc(OCc3c(Cl)cncc3Cl)ccc2CC1C(F)(F)F (stereo not shown) | mouse, plasma | intraperitoneal, 10 mg/kg, 2 h | 600 nM |
| CC(C)Cc1nn(C)c(=O)c2c(SCCCO)n(Cc3cccc4ccccc34)cc12 | mouse, lung | intraperitoneal, 20 mg/kg, 7 days, single dose | 0 nM |
| O=S(=O)(c1cccc(C(F)(F)F)c1)N1CCc2ccc(OCc3c(F)cncc3Cl)cc21 | mouse, plasma | intraperitoneal, 10 mg/kg, 2 h | 410 nM |
| COc1cc(C)c(Sc2cnc(NC(=O)c3ccc(N4CCN(CCCCCCCNC(=O)COc5cccc6c5C(=O)N(C5CCC(=O)NC5=O)C6=O)CC4)cc3)s2)cc1C(=O)N1CCN(C(C)=O)CC1 (stereo not shown) | male C57BL/6 mouse, plasma | intraperitoneal, 10 mg/kg, 8 h, single dose | ~100 nM |
| O=c1cc(-c2ccccc2)oc2c(O)c(O)ccc12 | male CD-1 mouse, plasma | oral, 50 mg/kg, 4 h | 24 ng/mL |
| CC(C)CN(C[C@@H](O)[C@H](Cc1ccccc1)NC(=O)O[C@H]1CO[C@H]2OCC[C@H]21)S(=O)(=O)c1ccc(N)cc1 | BALB/c mouse, plasma | intravenous, 2.5 mg/kg, 12 h | 0.33 ng/mL |
| CN(C(=O)n1cnc(-c2ccc[n+]([O-])c2)c1)C1CCCCC1 | male CD-1 mouse, plasma | oral, 10 mg/kg, 8 h | 83 ng/mL |
| O=S(=O)(c1cccc(C(F)(F)F)c1)N1CCc2ccc(OCc3c(Cl)cncc3Cl)cc21 | mouse, plasma | intraperitoneal, 10 mg/kg, 4 h | 620 nM |
| COc1ccc2[nH]c3c(C)c4ccnc(C(=O)N[C@H](C)CN(C)C)c4cc3c2c1 | male C57BL/6 mouse, brain | intraperitoneal, 10 mg/kg, 2 h, single dose | 260 nM |
